Legend:
[1] = Cytotoxicity against human INA-6 cells assessed as viable fractions using annexin V-FITC/propidium iodide staining by flow cytometry; type: functional, cell-based
How it was run: (§1)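 Human multiple myeloma INA-6 cells or mononuclear cells from peripheral blood of healthy donors exposed to a range of compound concentrations. Viable fraction taken as annexin V/PI double-negative cells; EC50 derived.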

[2] = tested on: PBMC; test: Cytotoxicity against human PBMC cells assessed as viable fractions using annexin V-FITC/propidium iodide staining by flow cytometry; type: cell-based; how it was run: as §1

SMILES	EC50 [1] [µM]	EC50 [2] [µM]
COc1ccc2c(c1OC)C(=O)C=C(C)C2=O	15	13
CC1=C(O)C(=O)c2c(O)ccc(O)c2C1=O	> 100	
COc1c(O)cc2c(c1O)C(=O)C(O)=C(C)C2=O [DIONCOQUINONE E]	100	
CC1=CC(=O)c2cc(O)ccc2C1=O	13	17
CC1=C(O)C(=O)c2cc(O)ccc2C1=O	> 100	
COc1cc2c(c(O)c1O)C(=O)C(O)=C(C)C2=O [DIONCOQUINONE C]	14	
COc1ccc2c(c1)C(=O)C(O)=C(C)C2=O	> 100	50
CC1=C(O)C(=O)c2c(cc(O)c(O)c2O)C1=O	7	70
COc1ccc2c(c1OC)C(=O)C(O)=C(C)C2=O	> 100	
N[C@@H](Cc1ccc(N(CCCl)CCCl)cc1)C(=O)O [MELPHALAN]	2	3
COC1=C(C)C(=O)c2cc(OC)c(O)c(O)c2C1=O [DIONCOQUINONE D]	80	
COc1cc2c(cc1OC)C(=O)C(O)=C(C)C2=O	> 100	
COc1cccc2c1C(=O)C=C(C)C2=O	4	16
COc1cc2c(c(OC)c1OC)C(=O)C(O)=C(C)C2=O	> 100	
CC1=C(O)C(=O)c2c(ccc(O)c2O)C1=O [DIONCOQUINONE B]	11	
COc1cc2c(cc1OC)C(=O)C(C)=CC2=O	6	6.5
COc1cc2c(c(OC)c1OC)C(=O)C=C(C)C2=O	8	7.5
CC1=C(O)C(=O)c2c(O)cccc2C1=O [DROSERONE]	> 100	
COC1=C(C)C(=O)c2ccc(O)c(O)c2C1=O	> 100	
COc1ccc2c(c1O)C(=O)C(O)=C(C)C2=O	> 100	
CC1=C(O)C(=O)c2cc(O)c(O)cc2C1=O	52	
CC1=CC(=O)c2c(O)cccc2C1=O [PLUMBAGIN]	0.8	0.8
CC1=C(O)C(=O)c2c(ccc(O[C@@H]3O[C@H](CO)[C@@H](O)[C@H](O)[C@H]3O)c2O)C1=O [DIONCOQUINONE A]	29	
CC1=CC(=O)c2c(ccc(O)c2O)C1=O	75	100
